This note sets out measurements from ChEMBL document CHEMBL3808301, “Bioactive Iridoid Glycosides from the Whole Plants of Rehmannia chingii” (J Nat Prod, 2016).

The subject of series [1] is A549. As to the kind of experiment: Cytotoxicity against human A549 cells by MTT assay. Format: functional, cell-based. (In general: Tetrazolium assays rely on reduction of a dye to a coloured formazan, in cell work by metabolically active cells.)
Series [2] has as its system HT-29. Kind of series: Cytotoxicity against human HT-29 cells by MTT assay. The class given is functional, cell-based.
Series [3] in a line: Cytotoxicity against human Bel7402 cells by MTT assay. Format: functional, cell-based. The settings on record: Bel-7402.
A short description of series [4]: Cytotoxicity against human BGC823 cells by MTT assay. Format: functional, cell-based. The note with it: BGC-823.
Series [5] relates to A2780. Kind of series: Cytotoxicity against human A2780 cells by MTT assay. The class given is functional, cell-based.
The test system of series [6] is HepG2. As to the kind of experiment: Hepatoprotective activity against APAP-induced toxicity in human HepG2 cells assessed as cell survival rate at 10 uM incubated for 48 hrs by MTT assay. Format: functional. The note with it: HepG2, 48 h, read-out: Survival. In outline:
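HepG2 cells grown in DMEM with 10% fetal calf serum and penicillin/streptomycin at 37 °C, 5% CO2, then seeded and incubated overnight. Test sample (10 μM) added together with APAP (final 8 mM) for 48 h. MTT at 0.5 mg/mL for 4 h, formazan dissolved in DMSO, absorbance read at 570 nm. Survival given as % of normal cells; bicyclol (10 μM) positive control; n = 3.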

Series [7] is described as follows: Cytotoxicity against mouse BV2 cells assessed as cell viability by MTT assay. The settings on record: read-out: Activity. Format: cell-based, BV-2. In outline: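 Murine microglial BV2 cells under the LPS-activation conditions of the NO assay. Viability read by MTT and expressed as a percentage of the LPS-only treatment group. Means ± SD from three independent experiments.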

The test system of series [8] is BV-2. As to the kind of experiment: Inhibition of LPS-induced NO production in mouse BV2 cells assessed as reduction in nitrite level pretreated for 24 hrs before LPS treatment for additional 24 hrs by Griess reaction method. The class given is functional, cell-based. Summed up: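 BV2 microglia plated and preincubated 24 h, then exposed to LPS 0.3 μg/mL for a further 24 h. Nitrite in the culture supernatant measured by Griess reaction at OD 550 nm against a NaNO2 standard. Curcumin served as positive control. IC50 given as mean ± SD of three independent experiments.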
A general note: Griess reagent forms a coloured azo dye with nitrite.

As a reminder, the IC50 is the midpoint of a concentration-inhibition curve.

The structures appear in SMILES notation.

As for `COc1cc(/C=C/C(=O)O[C@H]2[C@@H]3C=CO[C@@H](O[C@@H]4O[C@H](CO)[C@@H](O)[C@H](O)[C@H]4O)[C@@H]3[C@@]3(CO)O[C@@H]23)ccc1O`, the IC50 in series [1], in series [2], in series [3], in series [4] and in series [5] was more than 10 µM in each case.
As to `CC(/C=C/[C@@]1(O)C(C)(C)CCC[C@@]1(C)O[C@@H]1O[C@H](C)[C@@H](O)[C@H](O)[C@H]1O)=C\C(=O)O[C@@H]1C[C@](C)(O)[C@H]2[C@H](O[C@@H]3O[C@H](CO)[C@@H](O)[C@H](O)[C@H]3O)OC=C[C@H]21`, the IC50 in series [1], in series [2], in series [3], in series [4] and in series [5] was more than 10 µM throughout.
For `C[C@H]1[C@H]2[C@H](O[C@@H]3O[C@H](COC(=O)/C=C/c4ccccc4)[C@@H](O)[C@H](O)[C@H]3O)OC=C(C(=O)O)[C@H]2C[C@@H]1O`, the IC50 in series [1], in series [2], in series [3], in series [4] and in series [5] was more than 10 µM throughout. In addition, the viability at 10 µM in series [6] is 65.9%.
Consider `C[C@@]1(O)[C@@H]2C(=C[C@H]1O[C@@H]1O[C@H](C(=O)O)[C@@H](O)[C@H](O)[C@H]1O)C=CO[C@H]2O[C@@H]1O[C@H](CO)[C@@H](O)[C@H](O)[C@H]1O`, for which the IC50 in series [1], in series [2], in series [3], in series [4] and in series [5] was more than 10 µM throughout.
Take `OC[C@H]1O[C@@H](O[C@@H]2OC=C[C@H]3[C@H](O[C@@H]4O[C@H](CO)[C@@H](O)[C@H](O)[C@H]4O)[C@@H]4O[C@]4(CO)[C@@H]23)[C@H](O)[C@@H](O)[C@@H]1O`: the IC50 in series [1], in series [2], in series [3], in series [4] and in series [5] was more than 10 µM in each case.
Consider `C[C@]1(O)C[C@@H](O)[C@@H]2C=CO[C@@H](O[C@@H]3O[C@H](CO)[C@@H](O)[C@H](O[C@@H]4C[C@@H]5[C@H]([C@H](O[C@@H]6O[C@H](CO)[C@@H](O)[C@H](O)[C@H]6O)O4)[C@@](C)(O)C[C@H]5O)[C@H]3O)[C@@H]21`, for which the IC50 in series [1], in series [2], in series [3], in series [4] and in series [5] was more than 10 µM in each case.
Turning to `C[C@]1(O)CCC2=CCO[C@@H](O[C@@H]3O[C@H](CO)[C@@H](O)[C@H](O)[C@H]3O)[C@@H]21`, the IC50 in series [1], in series [2], in series [3], in series [4] and in series [5] was more than 10 µM in each case.
In the case of `C[C@]1(O)[C@H](O)C=C2C=CO[C@@H](O[C@@H]3O[C@H](CO)[C@@H](O)[C@H](O)[C@H]3O)[C@@H]21`, the IC50 in series [1], in series [2], in series [3], in series [4] and in series [5] was more than 10 µM each time.
Take `OC[C@H]1O[C@H](OC[C@H]2O[C@@H](O[C@@H]3OC=C[C@H]4[C@H](O)[C@@H]5O[C@]5(CO)[C@@H]34)[C@H](O)[C@@H](O)[C@@H]2O)[C@H](O)[C@@H](O)[C@H]1O`: the IC50 in series [1], in series [2], in series [3], in series [4] and in series [5] was more than 10 µM each time.
With `OCC1=C[C@@H](O)[C@]2(O[C@@H]3O[C@H](CO)[C@@H](O)[C@H](O)[C@H]3O)C=CO[C@@H](O[C@@H]3O[C@H](CO)[C@@H](O)[C@H](O)[C@H]3O)[C@H]12`, the IC50 in series [1], in series [2], in series [3], in series [4] and in series [5] was more than 10 µM throughout.
In the case of `C[C@]1(O)C=CC2=CCO[C@@H](O[C@@H]3O[C@H](CO)[C@@H](O)[C@H](O)[C@H]3O)[C@@H]21`, the IC50 in series [1], in series [2], in series [3], in series [4] and in series [5] was more than 10 µM each time.
With `C[C@]1(O)C[C@@H](O)[C@@H]2C=CO[C@@H](O[C@@H]3O[C@H](CO)[C@@H](O)[C@H](O)[C@H]3O)[C@@H]21`, the IC50 in series [1], in series [2], in series [3], in series [4] and in series [5] was more than 10 µM in each case. In series [6], the viability at 10 µM stood at 69.9%.
For the compound `C[C@]1(O)C[C@@H](O[C@@H]2O[C@H](CO)[C@@H](O)[C@H](O)[C@H]2O)[C@@H]2C=CO[C@@H](O[C@@H]3O[C@H](CO)[C@@H](O)[C@H](O)[C@H]3O)[C@@H]21`, the IC50 in series [1], in series [2], in series [3], in series [4] and in series [5] was more than 10 µM in each case.
For `OCC1=C[C@@H](O)[C@]2(O[C@@H]3O[C@H](CO)[C@@H](O)[C@H](O)[C@H]3O[C@H]3O[C@@H](CO)[C@H](O)[C@@H](O)[C@@H]3O)C=CO[C@@H](O[C@@H]3O[C@H](CO)[C@@H](O)[C@H](O)[C@H]3O)[C@H]12`, the IC50 in series [1], in series [2], in series [3], in series [4] and in series [5] was more than 10 µM each time.
As for `OCC1=C[C@@H](O)[C@]2(O[C@@H]3O[C@H](CO)[C@@H](O)[C@H](O)[C@H]3O[C@H]3O[C@@H](CO)[C@H](O)[C@@H](O)[C@@H]3O[C@@H]3O[C@H](CO)[C@@H](O)[C@H](O)[C@H]3O)C=CO[C@@H](O[C@@H]3O[C@H](CO)[C@@H](O)[C@H](O)[C@H]3O)[C@H]12`, the IC50 in series [1], in series [2], in series [3], in series [4] and in series [5] was more than 10 µM throughout. The viability at 10 µM in series [6] amounted to 64%.
With `C[C@]1(O)C[C@@H](O)[C@@H]2C[C@H](O[C@H]3C[C@@](C)(O)[C@@H]4[C@@H](O[C@H]5O[C@@H](CO)[C@H](O)[C@@H](O)[C@@H]5O)OC=C[C@@H]43)O[C@@H](O[C@H]3O[C@@H](CO)[C@H](O)[C@@H](O)[C@@H]3O)[C@@H]21`, the IC50 in series [1], in series [2], in series [3], in series [4] and in series [5] was more than 10 µM in each case.
For `C[C@]1(O)C[C@@H](O)[C@@H]2C[C@@H](O[C@H]3C[C@@](C)(O)[C@@H]4[C@@H](O[C@H]5O[C@@H](CO)[C@H](O)[C@@H](O)[C@@H]5O)OC=C[C@@H]43)O[C@@H](O[C@H]3O[C@@H](CO)[C@H](O)[C@@H](O)[C@@H]3O)[C@@H]21`, the IC50 in series [1], in series [2], in series [3], in series [4] and in series [5] was more than 10 µM each time.
Consider `C[C@]1(O)C[C@@H](O)[C@]2(O)C=CO[C@@H](O[C@@H]3O[C@H](CO)[C@@H](O)[C@H](O)[C@H]3O)[C@@H]21`, for which the IC50 in series [1], in series [2], in series [3], in series [4] and in series [5] was more than 10 µM throughout.
Turning to `OCC1=C[C@@H](O)[C@@H]2C=CO[C@@H](O[C@@H]3O[C@H](CO)[C@@H](O)[C@H](O)[C@H]3O)[C@H]12` [AUCUBIN], the IC50 in series [1], in series [2], in series [3], in series [4] and in series [5] was more than 10 µM throughout.
For `COC(=O)c1cc(OC)c2c(c1-c1c(CO)cc(OC)c3c1OCO3)OCO2` [BICYCLOL], the viability at 10 µM in series [6] is 66.5%.
Turning to `O=C(O[C@H]1[C@@H]2C=CO[C@@H](O[C@@H]3O[C@H](CO)[C@@H](O)[C@H](O)[C@H]3O)[C@@H]2[C@@]2(CO)O[C@@H]12)c1ccc(O)cc1` [CATALPOSIDE], the IC50 in series [1], in series [2], in series [3], in series [4] and in series [5] was more than 10 µM each time.
As for `COc1cc(/C=C/C(=O)CC(=O)/C=C/c2ccc(O)c(OC)c2)ccc1O` [CURCUMIN], the viability in series [7] was 93.4%. Also, the IC50 in series [8] worked out at 0.52 µM.
On to `CC(/C=C/[C@@]1(O)C(C)(C)CCC[C@@]1(C)O)=C\C(=O)O[C@@H]1C[C@](C)(O)[C@H]2[C@H](O[C@@H]3O[C@H](CO)[C@@H](O)[C@H](O)[C@H]3O)OC=C[C@H]21` [REHMAGLUTOSIDE F], for which the IC50 in series [1], in series [2], in series [3], in series [4] and in series [5] was more than 10 µM in each case. Moreover, in series [6], the viability at 10 µM was determined as 63.4%.
